Experimental data: ChEMBL document CHEMBL2429753, “Synthesis and chemical and biological comparison of nitroxyl- and nitric oxide-releasing diazeniumdiolate-based aspirin derivatives” (J Med Chem, 2013)
Calls of active or inactive are those of the source. The calls are words filed in the database; no cut-off is given here.

Columns and labels:
[1] = Half life of the compound; assay type: physicochemical
[2] = Drug metabolism of the compound in guinea pig serum assessed as aspirin formation at 100 uM after 40 mins by HPLC analysis; assay type: ADME, cell-free, Cavia porcellus
Procedure, shortened: (§1)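 Compound added at 100 μM final to 0.1 M phosphate buffer, pH 7.4, with 50 μM DTPA and 2% guinea pig serum, preheated to 37°C. Reaction followed over time by reversed-phase C18 HPLC with a water/acetonitrile gradient containing 0.1% formic acid. Products identified by co-elution with authentic standards.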

Rattus norvegicus [3] = assay: Antiinflammatory activity in po dosed Sprague-Dawley rat assessed as inhibition of carrageenan-induced paw edema administered 1 hr prior to carrageenan challenge measured after 3 hrs; assay type: functional; conditions: read-out: ID50 (the source's name)
Procedure, shortened: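 Rats 160-180 g (n = 3) given compound by gavage at 0.8 mmol/kg, suspended in 1% methyl cellulose in water; controls received vehicle. After 1 h, 100 μL of 1% carrageenan in 0.9% NaCl injected into the right hind paw. Paw volume read by plethysmometer at 0 and 3 h. ID50 taken from dose-response curves as the dose halving the control inflammatory response.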

[4] = Drug metabolism in guinea pig serum assessed as NONO-salicylate formation at 100 uM after 40 mins by HPLC analysis; assay type: ADME, cell-free, Cavia porcellus; procedure, shortened: as §1
[5] = Prodrug conversion of the compound assessed as conversion of MbO2 to metMb at 250 uM by spectrophotometry; assay type: ADME
Procedure, shortened: (§2)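 MbO2 (50 μM) exposed to compound at 37°C in pH 7.4 buffer (50 μM DTPA), with or without 2% guinea pig serum and with or without 1 mM GSH. Formation of metMb followed spectrally at 30-900 s intervals for 800 s to 6 h. MbO2 autoxidation monitored separately every 600 s over 12 h. n = 3.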

[6] = Drug metabolism of the compound in PBS buffer assessed as salicylate formation at pH 10 by NMR spectroscopy; assay type: physicochemical
Rattus norvegicus [7] = assay: Toxicity in Sprague-Dawley rat assessed as stomach ulcer at 1.38 mmol/kg, po after 6 hrs relative to aspirin; assay type: organism-based; conditions: in vivo
Procedure, shortened: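 Rats fasted 24 h with water allowed, then dosed orally at 1.38 mmol/kg in 1% methylcellulose vehicle; controls received vehicle. Killed by CO2 at 6 h. Stomachs examined under a magnifying glass and ulcers scored by number and size (1 mm = 1; 1-2 mm = 2; >2 mm = length in mm). Ulcer index = total ulcer length per stomach averaged over animals (n = 4).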

[8] = Half life of the compound at pH 7.4; assay type: physicochemical
[9] = Half life of the compound at pH 7.4 in presence of guinea pig serum; assay type: physicochemical
[10] = Drug metabolism of the compound in PBS buffer assessed as accumulation of DEA/NO at pH 10 after 10 mins by NMR spectroscopy; assay type: physicochemical; conditions: pH 10, 10 min
A549 [11] = assay: Cellular uptake in human A549 cells assessed as HNO/NO release at 10 uM by fluorescence asay; assay type: ADME, cell-based; conditions: a549, 10 µM
Procedure, shortened: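 A549 cells seeded at 60,000 per well and grown 4 h, then loaded with 10 μM DAF-FM diacetate in PBS for 75 min at 37°C and washed three times. Compound added at 10 μM final (prodrugs from DMSO stock, ionic NONOates from 10 mM NaOH stock). Fluorescence at 535 nm (excitation 485 nm) followed over time at 37°C. n = 2, six replicates per plate.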

HUVEC = assay: Cytotoxicity against human HUVEC cells up to 100 uM after 48 hrs by MTT assay; assay type: cell-based
Procedure, shortened: (§3)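 A549 cells in RPMI 1640 with 10% FBS, and HUVECs in endothelial growth medium, both at 37°C in 5% CO2. Seeded at 8,000-10,000 per well, grown overnight, then exposed to 0-200 μM for 48 h. MTT (10 μL of 2 mg/mL) added for 1 h at 37°C, formazan dissolved in DMSO and read at 550 nm. n = 3 for A549, n = 1 for HUVEC, each at least in triplicate.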

[12] = Drug metabolism of the compound in PBS buffer at pH 10 after 90 mins by NMR spectroscopy; assay type: physicochemical; conditions: pH 10, 1.5 h
[13] = Drug metabolism in guinea pig serum assessed as NONO-salicylate formation at 100 uM after 5 mins by HPLC analysis; assay type: ADME, cell-free, Cavia porcellus; procedure, shortened: as §1
[14] = Drug metabolism in guinea pig serum assessed as aspirin formation at 100 uM after 5 mins by HPLC analysis; assay type: ADME, cell-free, Cavia porcellus; procedure, shortened: as §1
[15] = Drug metabolism of the compound in PBS buffer assessed as aspirin formation; assay type: physicochemical
[16] = Drug metabolism of the compound in PBS buffer assessed as accumulation of DEA/NO at pH 10 by NMR spectroscopy; assay type: physicochemical
[17] = Prodrug conversion in guinea pig serum assessed as conversion of MbO2 to metMb at 50 uM by spectrophotometr; assay type: ADME, Cavia porcellus; procedure, shortened: as §2
A549 [18] = assay: Cytotoxicity against human A549 cells after 48 hrs by MTT assay; assay type: functional, cell-based; conditions: A549, 48 h; procedure, shortened: as §3
[19] = Prodrug activation in guinea pig serum assessed as HNO release at 100 uM at pH < 6 by electrochemical detection method; parameters: species or system Cavia porcellus
Procedure, shortened: (§4)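 NO electrode equilibrated at room temperature in buffer of the chosen pH containing 50 μM DTPA and 2% guinea pig serum. Compound added at 100 μM (0.1% DMSO) and maximum current recorded; triplicate additions. HNO measured indirectly after adding 1 mM ferricyanide to oxidize it to NO. Mean ± SD, n = 3.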

[20] = Drug metabolism of the compound in PBS buffer assessed as aspirin formation at pH 10 by NMR spectroscopy; assay type: physicochemical
[21] = Prodrug activation in guinea pig serum assessed as HNO release at 100 uM at pH > 6 by electrochemical detection method; parameters: species or system Cavia porcellus; procedure, shortened: as §4
[22] = Drug metabolism of the compound in PBS buffer assessed as salicylate formation at pH 7.4; assay type: physicochemical
[23] = Drug metabolism of the compound in PBS buffer assessed as acetate formation at pH 10 by NMR spectroscopy; assay type: physicochemical
[24] = Cardioprotective effect in mouse cardiomyocytes assessed as increase in whole calcium transient at 500 uM by confocal laser scanning microscopy relative to control; assay type: functional, cell-based; conditions: Cardiomyocyte
Procedure, shortened: (§5)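 Ventricular myocytes from wild-type mice aged 2-4 months, anesthetized with ip pentobarbital 100 mg/kg, superfused with compound at 500 μM. Sarcomere shortening imaged under 0.5 Hz field stimulation and length tracked by real-time Fourier transform. Relaxation taken as time from peak shortening to 50% relaxation. Ca2+ transients read by confocal microscopy after fluo-4/AM loading (20 μM, 30 min). n = 12 cells.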

Serum = assay: Drug metabolism in fetal bovine serum by HPLC analysis; assay type: ADME, cell-free, Bos taurus; conditions: cattle
[25] = biological target: Glyceraldehyde-3-phosphate dehydrogenase (Homo sapiens) (UniProt P04406); assay: Inhibition of GAPDH in human A549 cells at 100 uM after 1 hr by fluorescence assay; assay type: cell-based
Glyceraldehyde-3-phosphate dehydrogenase (Homo sapiens), sequence (P04406 2-335 limits assumed): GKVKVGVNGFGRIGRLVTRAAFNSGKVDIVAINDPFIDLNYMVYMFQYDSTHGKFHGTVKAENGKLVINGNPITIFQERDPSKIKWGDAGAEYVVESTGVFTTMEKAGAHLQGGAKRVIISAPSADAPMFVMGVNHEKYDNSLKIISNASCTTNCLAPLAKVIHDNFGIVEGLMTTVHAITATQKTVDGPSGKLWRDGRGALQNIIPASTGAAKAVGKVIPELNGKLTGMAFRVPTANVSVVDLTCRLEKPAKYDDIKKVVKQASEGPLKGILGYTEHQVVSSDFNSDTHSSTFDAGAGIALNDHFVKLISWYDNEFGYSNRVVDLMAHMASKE
Procedure, shortened: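 A549 cells seeded at 30,000 per well, grown overnight and treated with 100 μM for 1 h at 37°C. Cells lysed 20 min at 4°C in KAlert buffer. Lysate mixed with KAlert mastermix and GAPDH activity read as fluorescence at 570 nm (excitation 540 nm). Mean ± SD of triplicate; one-way ANOVA against control.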

[26] = Cardioprotective effect in mouse cardiomyocytes assessed as myocyte contractility measured as sarcomere shortening at 500 uM relative to control; assay type: functional, cell-based; conditions: Cardiomyocyte; procedure, shortened: as §5
[27] = biological target: T1, Prostaglandin G/H synthase 2 (Homo sapiens) (UniProt P35354); assay: Inhibition of COX-2 mediated PGE2 production in human A549 cells at 25 to 50 uM after 24 hrs by EIA; assay type: cell-based
T1 sequence (whole entry): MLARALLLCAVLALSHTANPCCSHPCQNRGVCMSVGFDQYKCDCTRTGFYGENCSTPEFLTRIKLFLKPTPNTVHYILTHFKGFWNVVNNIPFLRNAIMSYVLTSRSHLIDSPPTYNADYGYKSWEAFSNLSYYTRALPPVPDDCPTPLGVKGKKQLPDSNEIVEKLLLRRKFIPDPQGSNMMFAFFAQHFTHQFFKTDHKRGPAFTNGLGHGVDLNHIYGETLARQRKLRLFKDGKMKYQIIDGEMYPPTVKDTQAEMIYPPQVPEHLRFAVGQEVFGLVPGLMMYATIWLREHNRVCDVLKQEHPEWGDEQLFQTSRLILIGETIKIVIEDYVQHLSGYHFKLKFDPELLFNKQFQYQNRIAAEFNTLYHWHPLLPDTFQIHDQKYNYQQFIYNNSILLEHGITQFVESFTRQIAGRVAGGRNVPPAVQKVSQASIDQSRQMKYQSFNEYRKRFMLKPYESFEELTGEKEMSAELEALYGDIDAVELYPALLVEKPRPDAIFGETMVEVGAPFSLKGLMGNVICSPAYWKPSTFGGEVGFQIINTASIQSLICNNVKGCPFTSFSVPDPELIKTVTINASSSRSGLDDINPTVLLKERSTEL
Procedure, shortened: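 A549 cells seeded at 50,000 per well and grown 12 h, then treated with 25 or 50 μM (0.1% DMSO) for 24 h at 37°C. PGE2 in the supernatant measured by competitive AChE-tracer EIA: overnight incubation at 4°C, Ellman's reagent development, […]. Run in triplicate.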

[28] = Cardioprotective effect in mouse cardiomyocytes assessed as reduction in time required for half relaxation from peak shortening at 500 uM relative to control; assay type: functional, cell-based; parameters: scale not given: the % may be the effect or the level left; conditions: Cardiomyocyte; procedure, shortened: as §5
[29] = Stability in mouse cardiomyocytes after 20 to 30 mins; assay type: ADME, cell-based; conditions: cardiomyocyte
[30] = Drug metabolism of the compound in PBS buffer assessed as isopropanol formation at pH 10 by NMR spectroscopy; assay type: physicochemical
[31] = Prodrug conversion in guinea pig serum assessed as conversion of MbO2 to metMb at 100 uM by spectrophotometry; assay type: ADME, Cavia porcellus; conditions: 50 or 250 µM, in the assay text read “at 50 or 250 uM” for “at 100 uM”; procedure, shortened: as §2
[32] = Drug metabolism of the compound in PBS buffer assessed as formaldehyde formation at pH 10 by NMR spectroscopy; assay type: physicochemical

Compound CCN(CC)/[N+]([O-])=N/[O-].[Na+] has a half-life [1] of 2.5 min.

With CC(C)N/[N+]([O-])=N/OCOC(=O)c1ccccc1O the Drug metabolism [2] was “Active”.

For CC(=O)Oc1ccccc1C(=O)O [ASPIRIN], the ED50 (Rattus norvegicus [3]) was 129 mg/kg.

For CCN(CC)/[N+]([O-])=N/OCOC(=O)c1ccccc1O, the Drug metabolism [4] was “Not Active”.

For CCN(CC)/[N+]([O-])=N/OCOC(=O)c1ccccc1OC(C)=O, the Drug metabolism [5] was “Active”, the Drug metabolism [6] was “Active” and the UI (Rattus norvegicus [7]) was 0. For the same compound, the half-life [8] was 36 h, the half-life [9] was 13 min and the Drug metabolism [10] was “Active”. For the same compound, the Drug uptake (A549 [11]) was “Active”, the Activity (HUVEC) was “Non-toxic” and the Drug metabolism [12] was “Not Active”. The Drug metabolism [13] was “Active”, the ED50 (Rattus norvegicus [3]) was 169 mg/kg and the Drug metabolism [14] was “Active”. For the same compound, the Drug metabolism [15] was “Active”, the Drug metabolism [16] was “Active” and the Drug metabolism [17] was “Active”. For the same compound, the IC50 (A549 [18]) was 135 µM, the Drug metabolism [19] was “Not Active” and the Drug metabolism [20] was “Active”. For the same compound, the Drug metabolism [21] was “Not Active”.

In the case of CC(=O)Oc1ccccc1C(=O)OCO/N=[N+](\[O-])NC(C)C, the Drug metabolism [5] is reported as “Active”, the Drug metabolism [6] is reported as “Active” and the Drug metabolism [22] is reported as “Active”. The Drug metabolism [23] was “Active”, the UI (Rattus norvegicus [7]) was 3.3 and the half-life [8] was 7.5 h. The half-life [9] was 18 min, the Drug uptake (A549 [11]) was “Active” and the Activity (HUVEC) was “Non-toxic”. The Drug metabolism [13] was “Active”, the Activity [24] was 24% and the Drug metabolism (Serum) was “Active”. For the same compound, the inhibition [25] was “Active”, the Activity [26] was 201% and the ED50 (Rattus norvegicus [3]) was 121 mg/kg. For the same compound, the Drug metabolism [14] was “Active”, the inhibition [27] was “Active” and the Activity [28] was 17%. For the same compound, the IC50 (A549 [18]) was 90 µM, the Stability [29] was “Stable” and the Drug metabolism [19] was “Not Active”. The Drug metabolism [30] was “Active”, the Drug metabolism [31] was “Active” and the Drug metabolism [21] was “Active”. The Drug metabolism [32] was “Active”.

CC(C)N[N+]([O-])=N[O-].[Na+] gave a half-life [1] of 5.7 min.
